Bioassay records deposited in PubChem BioAssay by several laboratories.
CYP2C9 inh: blocks human cytochrome P450 2C9; P11712; CYP2C9 Supersomes, luciferin-H conversion, luminescence; inhibition, % at 5 µM; 96,000 compounds, 20% hits; AID 777;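 active = blocking of liver enzyme CYP2C9 beyond about 50% at 5 µM, limit read from the data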
tolC growth inh: growth inhibitors of E. coli BW25113 tolC mutant | growth inhibition, % at 10 µM (by protocol) | 65,000 compounds, 2.2% hits | AID 573 | OD615;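 active = growth inhibition at or above a cutoff equal to the mean over every tested compound plus 3 SD, cut at about 60% in these data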;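 also: growth measured after 20 h incubation at 37 °C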
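test system = E. coli BW25113 ΔtolC::kan bacteria | medium = LB with kanamycin 50 µg/mL | signal = OD at 615 nm | schedule = 37 °C, 20 h exposure | evaluation = % inhibition of E. coli growth | compound dosing = one dose of 10 µM final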
CYP2C19 activ: increases human CYP2C19 enzyme activity; AID 1025; activation factor at 5 µM; P33261; 96,000 tested, under 10 active; recombinant CYP2C19, luciferin-H EGE luminescence; hits give high values; 0 = fully inhibited enzyme, 1 = untreated enzyme;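 active = activation factor of at least 2 at 5 µM in the primary screen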
E coli WT exp: blocks growth of wild type E. coli BW25113 | OD600 absorbance | growth inhibition, % at 100 µM | 98,000 compounds, 0.15% hits;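 active = growth inhibition above about 50% at one test dose, limit read from the data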;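 also: growth measured after 20 h incubation at 37 °C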
CYP2C19 inh: inhibitors of human CYP2C19; P33261; CYP2C19 Supersomes, luciferin-H EGE luminescence, 30 min; inhibition, % at 5 µM; 96,000 compounds, 21% hits; AID 778;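 active = CYP2C19 inhibition above a set limit at 5 µM in the primary screen, cut at about 50% in these data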
CYP2C9 activ: increases human cytochrome P450 2C9 activity. P11712. recombinant CYP2C9, luciferin-H conversion, luminescence; hits give high values; factor 1 = untreated enzyme, 0 = blocked. activation factor at 5 µM. 96,000 compounds, 1.4% hits. AID 1024;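 active = activation factor of 2 or more for CYP2C9 at a 5 µM dose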
Numbers stand for hits; – = inactive; · = not tested or not shown. Compounds with a hit are over-represented: about 29% of the library has one in this group of screens.

SMILES	CYP2C9 inh	tolC growth inh	CYP2C19 activ	E coli WT exp	CYP2C19 inh	CYP2C9 activ
COCCn1c(NCc2ccccc2)nc2c1c(=O)[nH]c(=O)n2C	–	–	–	–	–	–
CC(C)(C)c1ccc(NC(=O)COC(=O)C2=COCCO2)cc1	–	–	–	–	–	–
Cc1cc(C)cc(Nc2ncc3c(n2)CC(c2ccco2)CC3=O)c1 (stereo unspecified)	58	–	–	–	–	–
CC1(C)CC(=O)C2=C(C1)N(c1ccc(F)cc1)C(=O)CC2c1cccnc1 (stereo unspecified)	–	–	–	–	–	–
Cc1ccnc(NC(=O)CCc2c(C)nc3ncnn3c2C)c1	–	–	–	–	–	–
COc1ccc(NC(=O)c2cc([N+](=O)[O-])nn2Cc2ccccc2)c(C)c1	–	·	–	–	–	–
O=C(Cc1ncc(C(F)(F)F)cc1Cl)N1CCN(c2cccc(Cl)c2)CC1	–	·	–	–	84	–
O=c1c(-c2ccc(Br)cc2)coc2c(CN3CCOCC3)c(O)ccc12	58	–	–	–	–	–
COc1cc(CNn2cn[nH]c2=S)cc(Cl)c1OCc1ccccc1	–	·	–	–	82.5	–
CCOC(=O)Cc1cn2c(=O)cc(CSCC(=O)Nc3ccc(C)c(C)c3)nc2s1	74	–	–	–	–	–
C=CCc1ccc(OCC(O)CN2CCCCC2)c(OC)c1 (stereo unspecified)	–	–	–	–	–	–
Cc1[nH]nc2c1/C(=N\O)CC(C)(C)C2	–	–	–	–	51.0	–
CS(=O)(=O)N1CCc2cc(-c3csc(NC(=O)C(c4ccccc4)c4ccccc4)n3)ccc21	57.5	·	–	–	–	–
O=C(c1cccc(C(F)(F)F)c1)N1CCOC12CCN(c1ncc(C(F)(F)F)cc1Cl)CC2	–	·	–	–	–	–
CCn1c2ccccc2c2cc(/C=N/NC(=O)c3ccccc3)ccc21	–	·	–	–	73	–
O=C(Cn1cnc2ccccc2c1=O)Nc1ccc2c(c1)CCC2	–	–	–	–	–	–
COc1cccc(CNC(=O)CN(c2cc(C)cc(C)c2)S(=O)(=O)c2c(C)noc2C)c1	58.4	–	–	–	54.8	–
CCOC(=O)C1CCN(C(c2cccs2)c2sc3nc(C)nn3c2O)CC1 (stereo unspecified)	–	–	–	–	65.1	–
O=c1c2c3nc4ccccc4nc3n(/N=C/c3cccs3)c2ncn1-c1ccccc1	–	–	–	·	–	–
CCOC(=O)CSC1=C(C#N)C(c2ccccc2)C(C(C)=O)=C(C)N1 (stereo unspecified)	59	–	–	–	58	–
CCOC(=O)c1ccccc1NC(=O)CN(c1cccc(OC)c1)S(C)(=O)=O	94.6	–	–	–	99.3	–
COc1ccc(C(=O)/C=C/Nc2ccc([N+](=O)[O-])cc2C)c(OC)c1	–	·	–	–	–	–
O=C1CC(N2CCOCC2)C(=O)N1Cc1ccc(N2CCCC2=O)cc1 (stereo unspecified)	–	–	–	–	–	–
COc1cc(C2Nc3cc(Cl)c(S(N)(=O)=O)cc3S(=O)(=O)N2)cc(OC)c1OC (stereo unspecified)	–	–	–	–	–	–
Cc1cccc(N2CCN(C(=O)CSCc3c(C)noc3C)CC2)c1C	–	–	–	–	–	–
SMILES	CYP2C9 inh	tolC growth inh	CYP2C19 activ	E coli WT exp	CYP2C19 inh	CYP2C9 activ
COc1ccc2c(c1OC)C(=O)OC2C1c2c(cc3c(c2OC)OCO3)CCN1C (stereo unspecified)	89	–	–	–	89	–
CN(C)c1nc(C(=O)Nc2ccccc2)nc(N(C)C)n1	–	–	–	–	–	–
Cc1ccc(C(=O)OCC(=O)Nc2sc3c(c2C#N)CCCCC3)cc1NC(=O)c1ccco1	91.6	–	–	–	59.5	–
COc1ccccc1CN(Cc1nc2ccccc2c(=O)[nH]1)C(=O)Nc1ccccc1C	73	·	–	–	89	–
COc1cccc(NC(=O)C2CCN(S(=O)(=O)c3ccc4c(c3)OCCO4)CC2)c1	–	·	–	–	–	–
O=c1c(-c2ccc(F)cc2)coc2cc(O)ccc12	–	–	–	–	–	–
